From ChEMBL document CHEMBL3593207, “Imidazole clubbed 1,3,4-oxadiazole derivatives as potential antifungal agents” (2015)
In brackets after ≈: the same amount, converted by molar mass. One block for each molecule: values may come before it.

Assays:
Candida albicans [1] = assay: Inhibition of ergosterol biosynthesis in Candida albicans 2323 assessed as ergosterol content at 1/2 MIC after 16 hrs by spectrophotometer analysis; assay type: functional; design: scale not given: the % may be the effect or the level left
Method in brief: (§1)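 Cells were pelleted and washed, and wet weight taken. Pellets were saponified in 25% alcoholic KOH at 85 °C for 1 h. Sterols were extracted into n-heptane/water. Ergosterol content is expressed relative to untreated control cells.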

Candida tropicalis [2] = assay: Inhibition of ergosterol biosynthesis in Candida tropicalis 2356 assessed as ergosterol content at MIC after 16 hrs by spectrophotometer analysis; assay type: functional; design: scale not given: the % may be the effect or the level left; method in brief: as §1
Candida tropicalis [3] = assay: Inhibition of ergosterol biosynthesis in Candida tropicalis 2356 assessed as ergosterol content at 1/2 MIC after 16 hrs by spectrophotometer analysis; assay type: functional; design: scale not given: the % may be the effect or the level left; method in brief: as §1
Candida albicans [4] = assay: Antifungal activity against clinical isolates of Candida albicans 2323 at 2 times MIC after 48 hrs by disc diffusion assay; assay type: functional
Method in brief: (§2)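 Cells (10^3 cells ml−1) grown in YPD were mixed into molten agar (~40 °C) and poured into 100-mm plates. Filter discs (4 mm) were spotted with 10 µl of compound at 1/2 × MIC, MIC or 2 × MIC. Fluconazole and 1% DMSO were the controls. Plates were incubated at 37 °C for 48 h and inhibition zone diameters recorded in mm.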

Candida albicans [5] = assay: Antifungal activity against clinical isolates of Candida albicans 2323 at half MIC after 48 hrs by disc diffusion assay; assay type: functional; method in brief: as §2
Candida albicans [6] = assay: Antifungal activity against Candida albicans ATCC 10261 at MIC after 48 hrs by disc diffusion assay; assay type: functional; method in brief: as §2
Candida albicans [7] = assay: Inhibition of ergosterol biosynthesis in Candida albicans 2779 assessed as ergosterol content at MIC after 16 hrs by spectrophotometer analysis; assay type: functional; design: scale not given: the % may be the effect or the level left; method in brief: as §1
Candida albicans [8] = assay: Inhibition of ergosterol biosynthesis in Candida albicans 2779 assessed as ergosterol content at 1/2 MIC after 16 hrs by spectrophotometer analysis; assay type: functional; design: scale not given: the % may be the effect or the level left; method in brief: as §1
Candida tropicalis [9] = assay: Antifungal activity against clinical isolates of Candida tropicalis 2029 at half MIC after 48 hrs by disc diffusion assay; assay type: functional; method in brief: as §2
Candida albicans [10] = assay: Antifungal activity against Candida albicans ATCC 10261 at half MIC after 48 hrs by disc diffusion assay; assay type: functional; method in brief: as §2
Candida albicans [11] = assay: Antifungal activity against clinical isolates of Candida albicans 2323 at MIC after 48 hrs by disc diffusion assay; assay type: functional; method in brief: as §2
Candida albicans [12] = assay: Inhibition of ergosterol biosynthesis in Candida albicans 2367 assessed as ergosterol content at MIC after 16 hrs by spectrophotometer analysis; assay type: functional; design: scale not given: the % may be the effect or the level left; method in brief: as §1
Candida tropicalis [13] = assay: Antifungal activity against clinical isolates of Candida tropicalis 2356 at 2 times MIC after 48 hrs by disc diffusion assay; assay type: functional; method in brief: as §2
Candida albicans [14] = assay: Cytotoxicity against Candida albicans ATCC 10261 at MIC after 24 hrs by WST1 assay; assay type: functional
Method in brief: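 Candida cells were exposed to MIC and sub-MIC levels for 24 h in microplates, then to WST-1/CEC dye for 30 min at 37 °C. Plates were shaken 1 min and the reaction stopped with 1% SDS. Formazan was read at 450 nm. % cytotoxicity = 100 × (cell control − experimental)/cell control. Triplicates, mean ± SD.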

Candida albicans [15] = assay: Inhibition of ergosterol biosynthesis in Candida albicans ATCC 10261 assessed as ergosterol content at 1/2 MIC after 16 hrs by spectrophotometer analysis; assay type: functional; design: scale not given: the % may be the effect or the level left; method in brief: as §1
Candida albicans [16] = assay: Inhibition of ergosterol biosynthesis in Candida albicans 2367 assessed as ergosterol content at 1/2 MIC after 16 hrs by spectrophotometer analysis; assay type: functional; design: scale not given: the % may be the effect or the level left; method in brief: as §1
Candida albicans [17] = assay: Antifungal activity against clinical isolates of Candida albicans 2367 by broth microdilution assay; assay type: functional
Method in brief: (§3)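 CLSI M27-A3 broth microdilution. Compounds diluted to 1 mg/ml in 1% DMSO. Fluconazole (1 mg/ml) served as positive control, 1% DMSO as vehicle control, with media and culture controls. Triplicate at each concentration, repeated thrice. Inocula came from YPDA stocks subcultured in broth for 48 h at 37 °C.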

Candida albicans [18] = assay: Antifungal activity against clinical isolates of Candida albicans 2367 at 2 times MIC after 48 hrs by disc diffusion assay; assay type: functional; method in brief: as §2
Candida tropicalis [19] = assay: Antifungal activity against Candida tropicalis ATCC 750 at MIC after 48 hrs by disc diffusion assay; assay type: functional; method in brief: as §2
Candida tropicalis [20] = assay: Antifungal activity against clinical isolates of Candida tropicalis 2356 by broth microdilution assay; assay type: functional; method in brief: as §3
Candida tropicalis [21] = assay: Antifungal activity against Candida tropicalis ATCC 750 at 2 times MIC after 48 hrs by disc diffusion assay; assay type: functional; method in brief: as §2
Candida albicans [22] = assay: Inhibition of ergosterol biosynthesis in Candida albicans 2323 assessed as ergosterol content at MIC after 16 hrs by spectrophotometer analysis; assay type: functional; design: scale not given: the % may be the effect or the level left; method in brief: as §1
Candida tropicalis [23] = assay: Antifungal activity against Candida tropicalis ATCC 750 by broth microdilution assay; assay type: functional; method in brief: as §3
Candida tropicalis [24] = assay: Antifungal activity against clinical isolates of Candida tropicalis 2356 at MIC after 48 hrs by disc diffusion assay; assay type: functional; method in brief: as §2
Candida albicans [25] = assay: Antifungal activity against Candida albicans ATCC 10261 at 2 times MIC after 48 hrs by disc diffusion assay; assay type: functional; method in brief: as §2
Candida tropicalis [26] = assay: Antifungal activity against clinical isolates of Candida tropicalis 2029 at MIC after 48 hrs by disc diffusion assay; assay type: functional; method in brief: as §2
Candida tropicalis [27] = assay: Inhibition of ergosterol biosynthesis in Candida tropicalis 2029 assessed as ergosterol content at MIC after 16 hrs by spectrophotometer analysis; assay type: functional; design: scale not given: the % may be the effect or the level left; method in brief: as §1
Candida tropicalis [28] = assay: Antifungal activity against clinical isolates of Candida tropicalis 2356 at half MIC after 48 hrs by disc diffusion assay; assay type: functional; method in brief: as §2
Candida tropicalis [29] = assay: Antifungal activity against clinical isolates of Candida tropicalis 2029 by broth microdilution assay; assay type: functional; method in brief: as §3
Candida tropicalis [30] = assay: Antifungal activity against Candida tropicalis ATCC 750 at half MIC after 48 hrs by disc diffusion assay; assay type: functional; method in brief: as §2
Candida albicans [31] = assay: Antifungal activity against clinical isolates of Candida albicans 2779 by broth microdilution assay; assay type: functional; method in brief: as §3
Candida albicans [32] = assay: Antifungal activity against clinical isolates of Candida albicans 2779 at 2 times MIC after 48 hrs by disc diffusion assay; assay type: functional; method in brief: as §2
Candida tropicalis [33] = assay: Cytotoxicity against Candida tropicalis ATCC 750 at MIC after 24 hrs by WST1 assay
Candida albicans [34] = assay: Antifungal activity against clinical isolates of Candida albicans 2367 at MIC after 48 hrs by disc diffusion assay; assay type: functional; method in brief: as §2
Candida tropicalis [35] = assay: Inhibition of ergosterol biosynthesis in Candida tropicalis ATCC 750 assessed as ergosterol content at 1/2 MIC after 16 hrs by spectrophotometer analysis; assay type: functional; design: scale not given: the % may be the effect or the level left; method in brief: as §1
Candida albicans [36] = assay: Inhibition of ergosterol biosynthesis in Candida albicans ATCC 10261 assessed as ergosterol content at MIC after 16 hrs by spectrophotometer analysis; assay type: functional; design: scale not given: the % may be the effect or the level left; method in brief: as §1
Candida albicans [37] = assay: Antifungal activity against clinical isolates of Candida albicans 2779 at MIC after 48 hrs by disc diffusion assay; assay type: functional; method in brief: as §2
Candida tropicalis [38] = assay: Inhibition of ergosterol biosynthesis in Candida tropicalis 2029 assessed as ergosterol content at 1/2 MIC after 16 hrs by spectrophotometer analysis; assay type: functional; design: scale not given: the % may be the effect or the level left; method in brief: as §1
Candida albicans [39] = assay: Antifungal activity against clinical isolates of Candida albicans 2367 at half MIC after 48 hrs by disc diffusion assay; assay type: functional; method in brief: as §2
Candida tropicalis [40] = assay: Antifungal activity against clinical isolates of Candida tropicalis 2029 at 2 times MIC after 48 hrs by disc diffusion assay; assay type: functional; method in brief: as §2
Candida albicans [41] = assay: Antifungal activity against Candida albicans ATCC 10261 by broth microdilution assay; assay type: functional; method in brief: as §3
Candida tropicalis [42] = assay: Inhibition of ergosterol biosynthesis in Candida tropicalis ATCC 750 assessed as ergosterol content at MIC after 16 hrs by spectrophotometer analysis; assay type: functional; design: scale not given: the % may be the effect or the level left
Method in brief: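 Cells were harvested, washed, and wet pellet weight recorded. Pellets were saponified in 3 mL 25% alcoholic KOH at 85 °C for 1 h, then sterols extracted into n-heptane. Ergosterol is expressed relative to untreated control cells.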

Candida albicans [43] = assay: Antifungal activity against clinical isolates of Candida albicans 2779 at half MIC after 48 hrs by disc diffusion assay; assay type: functional; method in brief: as §2
Candida albicans [44] = assay: Antifungal activity against clinical isolates of Candida albicans 2323 by broth microdilution assay; assay type: functional; method in brief: as §3

- MIC (Candida albicans [17]): 32 µg/mL (≈ 92.4 µM)
- MIC (Candida tropicalis [20]): 125 µg/mL (≈ 361 µM)
- MIC (Candida tropicalis [23]): 16 µg/mL (≈ 46.2 µM)
- MIC (Candida tropicalis [29]): 32 µg/mL (≈ 92.4 µM)
- MIC (Candida albicans [31]): 64 µg/mL (≈ 185 µM)
- MIC (Candida albicans [41]): 16 µg/mL (≈ 46.2 µM)
- MIC (Candida albicans [44]): 32 µg/mL (≈ 92.4 µM)
Compound: CCc1ccnc(-c2nccn2Cc2nnc(-c3ccc(N)cc3)o2)c1
- Activity (Candida albicans [1]): 43%
- Activity (Candida tropicalis [2]): 86%
- Activity (Candida tropicalis [3]): 52%
- inhibition zone (IZ) (Candida albicans [4]): 7 mm
- inhibition zone (IZ) (Candida albicans [5]): 0 mm
- inhibition zone (IZ) (Candida albicans [6]): 10 mm
- Activity (Candida albicans [7]): 81%
- Activity (Candida albicans [8]): 42%
- inhibition zone (IZ) (Candida tropicalis [9]): 2 mm
- inhibition zone (IZ) (Candida albicans [10]): 7 mm
- inhibition zone (IZ) (Candida albicans [11]): 4 mm
- Activity (Candida albicans [12]): 81%
- inhibition zone (IZ) (Candida tropicalis [13]): 7 mm
- Activity (Candida albicans [14]): 87.27%
- Activity (Candida albicans [15]): 57%
- Activity (Candida albicans [16]): 45%
- inhibition zone (IZ) (Candida albicans [18]): 7 mm
- inhibition zone (IZ) (Candida tropicalis [19]): 9 mm
- inhibition zone (IZ) (Candida tropicalis [21]): 13 mm
- Activity (Candida albicans [22]): 89%
- inhibition zone (IZ) (Candida tropicalis [24]): 4 mm
- inhibition zone (IZ) (Candida albicans [25]): 13 mm
- inhibition zone (IZ) (Candida tropicalis [26]): 5 mm
- Activity (Candida tropicalis [27]): 84%
- inhibition zone (IZ) (Candida tropicalis [28]): 0 mm
- inhibition zone (IZ) (Candida tropicalis [30]): 5 mm
- inhibition zone (IZ) (Candida albicans [32]): 11 mm
- Activity (Candida tropicalis [33]): 80.81%
- inhibition zone (IZ) (Candida albicans [34]): 5 mm
- Activity (Candida tropicalis [35]): 41%
- Activity (Candida albicans [36]): 98%
- inhibition zone (IZ) (Candida albicans [37]): 8 mm
- Activity (Candida tropicalis [38]): 44%
- inhibition zone (IZ) (Candida albicans [39]): 2 mm
- inhibition zone (IZ) (Candida tropicalis [40]): 8 mm
- Activity (Candida tropicalis [42]): 98%
- inhibition zone (IZ) (Candida albicans [43]): 1 mm

- MIC (Candida albicans [17]): > 1000 µg/mL
- MIC (Candida tropicalis [20]): > 1000 µg/mL
- MIC (Candida tropicalis [23]): > 1000 µg/mL
- MIC (Candida tropicalis [29]): > 1000 µg/mL
- MIC (Candida albicans [31]): > 1000 µg/mL
- MIC (Candida albicans [41]): > 1000 µg/mL
- MIC (Candida albicans [44]): > 1000 µg/mL
Compound: CCc1ccnc(-c2nccn2Cc2nnc(-c3ccccc3Cl)o2)c1
